Measured values from ChEMBL document CHEMBL1156585, “New NSAIDs-NO hybrid molecules with antiproliferative properties on human prostatic cancer cell lines” (Bioorg Med Chem Lett, 2008).
Active and inactive are the calls of the source. The rule behind the calls is not given here.

Experiments:
[1] = molecular target: Prostaglandin G/H synthase 1 (Homo sapiens, UniProt P23219); assay: Inhibition of COX1 in human whole blood; assay type: tissue-based
[2] = molecular target: T1, Prostaglandin G/H synthase 2 (Homo sapiens, UniProt P35354); assay: Inhibition of COX2 in human whole blood; assay type: tissue-based
T1 sequence (P35354 whole entry): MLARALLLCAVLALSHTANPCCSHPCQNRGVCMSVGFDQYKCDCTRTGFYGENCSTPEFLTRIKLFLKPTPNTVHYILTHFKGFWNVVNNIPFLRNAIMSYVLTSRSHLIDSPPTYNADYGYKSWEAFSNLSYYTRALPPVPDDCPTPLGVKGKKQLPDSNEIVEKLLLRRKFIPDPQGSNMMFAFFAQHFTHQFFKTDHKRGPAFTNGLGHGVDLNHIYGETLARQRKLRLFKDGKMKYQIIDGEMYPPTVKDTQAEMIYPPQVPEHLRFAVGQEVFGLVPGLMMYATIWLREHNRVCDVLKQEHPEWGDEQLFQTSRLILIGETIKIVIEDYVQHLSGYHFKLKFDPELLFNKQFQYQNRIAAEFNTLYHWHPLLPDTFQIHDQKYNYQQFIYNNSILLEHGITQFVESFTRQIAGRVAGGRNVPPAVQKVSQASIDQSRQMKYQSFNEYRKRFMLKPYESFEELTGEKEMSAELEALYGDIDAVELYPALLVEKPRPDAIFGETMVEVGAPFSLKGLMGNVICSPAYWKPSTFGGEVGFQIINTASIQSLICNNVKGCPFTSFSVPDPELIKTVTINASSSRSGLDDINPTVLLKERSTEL

PC-3 [3] = assay: Antiproliferative activity against human PC3 cells at 100 uM after 72 hrs by MTT assay; assay type: functional; conditions: PC-3, 72 h
Procedure, shortened: (§1)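 PC3 prostate cancer cells kept in RPMI 1640 with 10% fetal calf serum at 37 °C, 5% CO₂. Seeded at 1.8 × 10⁴ cells/well, grown 3 days, then serum-starved 24 h to synchronize. Exposed to compounds at 1, 10, 50 and 100 µM (as solubility allows) in <0.1% DMSO for 72 h. Growth read by colorimetric MTT test.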

Blood [4] = assay: Induction of profen release in human whole blood at 10 uM after 22 hrs by HPLC; assay type: functional
Procedure, shortened: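 Same blood pool as the COX inhibition runs. Compound incubated 22 h, then the free profen released was measured as a percentage ratio.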

PC-3 [5] = assay: Antiproliferative activity against human PC3 cells after 72 hrs by MTT assay; assay type: functional, cell-based; conditions: PC-3, 72 h; procedure, shortened: as §1
Blood [6] = assay: Induction of nitric oxide release in human whole blood after 6 hrs by EPR spectroscopy; assay type: functional, tissue-based

Prostaglandin G/H synthase 1, sequence (P23219 whole entry): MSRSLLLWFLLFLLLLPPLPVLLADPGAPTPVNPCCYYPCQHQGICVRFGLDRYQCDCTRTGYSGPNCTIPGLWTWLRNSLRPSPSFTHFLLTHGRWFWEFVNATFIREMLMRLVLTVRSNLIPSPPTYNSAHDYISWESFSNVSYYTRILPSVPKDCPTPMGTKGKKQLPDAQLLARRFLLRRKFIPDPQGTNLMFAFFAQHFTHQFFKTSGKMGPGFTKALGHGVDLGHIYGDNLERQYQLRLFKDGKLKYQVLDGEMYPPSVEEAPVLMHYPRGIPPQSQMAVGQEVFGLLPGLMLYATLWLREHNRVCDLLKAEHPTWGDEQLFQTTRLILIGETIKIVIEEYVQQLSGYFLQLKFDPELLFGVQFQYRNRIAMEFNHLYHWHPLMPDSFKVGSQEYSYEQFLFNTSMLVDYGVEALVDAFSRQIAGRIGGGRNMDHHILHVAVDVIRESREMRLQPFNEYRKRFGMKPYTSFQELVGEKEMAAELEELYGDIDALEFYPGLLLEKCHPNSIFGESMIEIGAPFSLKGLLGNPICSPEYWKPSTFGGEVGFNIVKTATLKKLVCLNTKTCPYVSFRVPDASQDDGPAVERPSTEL

| IC50 [1] | IC50 [2] | IC50 (PC-3 [5]) | Compound | inhibition at 100 µM (PC-3 [3]) | Activity (Blood [4]) | Activity (Blood [6]) |
| --- | --- | --- | --- | --- | --- | --- |
| 560 nM | 2750 nM |  | CC(C(=O)O)c1ccc(C(=O)c2cccs2)cc1 (stereo not drawn) [SUPROFEN] | 0% |  |  |
| 480 nM | 2700 nM |  | CC(C(=O)OCC(CO[N+](=O)[O-])O[N+](=O)[O-])c1ccc(C(=O)c2cccs2)cc1 (stereo not drawn) | 33% | 73% |  |
| 110000 nM | 65000 nM | 48000 nM | CC(C(=O)OCCO[N+](=O)[O-])c1ccc2c(c1)[nH]c1ccc(Cl)cc12 (stereo not drawn) |  | 88% |  |
| 580 nM | 740 nM |  | CC(C(=O)OCC(CO[N+](=O)[O-])O[N+](=O)[O-])c1cccc(C(=O)c2ccccc2)c1 (stereo not drawn) | 21% | 79% |  |
|  |  |  | CC(C(=O)O)c1ccc2c(c1)[nH]c1ccc(Cl)cc12 (stereo not drawn) [CARPROFEN] | 5% |  |  |
| 450 nM | 770 nM |  | CC(C(=O)OCCO[N+](=O)[O-])c1cccc(C(=O)c2ccccc2)c1 (stereo not drawn) | 26% | 73% |  |
| 580 nM | 5800 nM |  | CC(C(=O)OCCO[N+](=O)[O-])c1ccc(C(=O)c2cccs2)cc1 (stereo not drawn) | 7% | 46% |  |
| 123000 nM | 45000 nM | 48000 nM | CC(COC(=O)C(C)c1ccc2c(c1)[nH]c1ccc(Cl)cc12)O[N+](=O)[O-] (stereo not drawn) |  | 100% |  |
| 600 nM | 730 nM |  | CC(COC(=O)C(C)c1cccc(C(=O)c2ccccc2)c1)O[N+](=O)[O-] (stereo not drawn) | 26% | 70% | Active |
|  |  |  | CC(C(=O)O)c1cccc(C(=O)c2ccccc2)c1 (stereo not drawn) [KETOPROFEN] | 0% |  |  |
| 570 nM | 4560 nM |  | CC(COC(=O)C(C)c1ccc(C(=O)c2cccs2)cc1)O[N+](=O)[O-] (stereo not drawn) | 13% | 86% |  |
